GPR7 antag: blocks human GPR7 receptor signaling | P48145 | GPR7-expressing cells, fluorescence antagonist assay | inhibition, % at 4.4 µM | actives 1.1% (n = 290,000) | AID 1861; in the data active = inhibition above about 16%, passing the limit was not always enough;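 also: cells stimulated with the agonist NPW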
Target sequence (P48145 whole entry, looked up): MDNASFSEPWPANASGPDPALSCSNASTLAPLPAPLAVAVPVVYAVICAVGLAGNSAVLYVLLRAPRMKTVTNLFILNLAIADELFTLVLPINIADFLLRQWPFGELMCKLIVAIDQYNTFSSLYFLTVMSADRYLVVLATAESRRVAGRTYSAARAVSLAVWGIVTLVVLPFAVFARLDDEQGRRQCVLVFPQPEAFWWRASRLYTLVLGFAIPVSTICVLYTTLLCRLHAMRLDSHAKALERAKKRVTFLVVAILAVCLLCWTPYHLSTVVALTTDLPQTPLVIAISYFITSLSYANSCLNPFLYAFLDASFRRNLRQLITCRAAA
GalR3 antagonist: human GalR3 antagonism | O60755 | HEK293 GalR3-CNG cAMP membrane potential fluorescence; galR3 body fused to GalR1 C-terminus | inhibition, % at 3 µM | actives 0.44% (n = 360,000) | AID 651719;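 active = inhibition above the screen-wide average plus 3 SD, cut at about 13% in these data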;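 also: forskolin and galanin both at EC90 stimulate the cells; cAMP rise reported by CNG channel membrane potential dye signal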
Target sequence (O60755 1-299 limits assumed): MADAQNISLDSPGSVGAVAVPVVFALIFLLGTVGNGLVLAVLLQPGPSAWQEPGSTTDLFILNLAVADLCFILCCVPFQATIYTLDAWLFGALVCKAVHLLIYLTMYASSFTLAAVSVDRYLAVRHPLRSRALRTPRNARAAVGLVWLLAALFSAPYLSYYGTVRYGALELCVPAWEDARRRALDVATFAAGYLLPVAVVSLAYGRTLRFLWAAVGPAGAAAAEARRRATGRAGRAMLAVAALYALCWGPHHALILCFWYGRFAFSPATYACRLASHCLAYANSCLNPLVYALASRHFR
OX1R antag-1: antagonists of human orexin 1 receptor; O43613; CHO/OX1R cells, Fluo-8 calcium fluorescence, orexin A; inhibition, % at 5 µM; actives 0.43% (n = 330,000); AID 434989;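 active = inhibition above its plate's threshold, mean inhibition of all tested compounds on the plate plus 3 SD, cut at about 37% in these data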
OX1R antag-2: OX1R (human) antagonism | inhibition, % at 6.6 µM | O43613 | AID 485270 | actives 1.8% (n = 330,000) | OX1R-expressing cells, FRET antagonist read-out; in the data active = inhibition mostly above about 38%, no sharp cut-off; inactive = mostly below about 40%
CHO parental Ca: counter-screen for OX1R antagonists: effect in parental CHO cells | inhibition, % at 5.6 µM | actives 0.63% (n = 330,000) | parental CHO-K1, ATP-induced calcium, Fluo-8 fluorescence;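 active = inhibition above that plate's mean sample inhibition plus 3 SD, cut at about 26% in these data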
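Test system: untransfected parental CHO cell line; also added: ATP stimulus; dosing: 5.6 µM, single dose; signal: calcium-sensitive Fluo-8 fluorescence; measure: percent inhibition of ATP-evoked calcium rise, normalized to controls; benchmarks: low control ATP plus DMSO, high control DMSO only; replication: one well per compound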
GPR7 antag cf: confirmation of human GPR7 antagonists; shares compounds with GPR7 antag; GPR7-expressing cells, calcium fluorescence antagonist mode; inhibition, % at 4.4 µM; actives 52% (n = 2,400); in the data active = inhibition above about 24%;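 also: stimulated with the GPR7 agonist NPW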
MCHR1 antagonist: counter-screen for GPR7 antagonists: antagonists of human MCHR1; shares compounds with GPR7 antag; MCHR1-expressing cells, fluorescence antagonist assay; inhibition, % at 4.4 µM; actives 62% (n = 2,400); AID 2148; in the data active = inhibition above about 22%
Of the large screens only hits and unclear results are named; the others gave an inactive call (follow-up assays come after a bar, where shown). This is a sample that favours compounds with a hit; in the whole collection about 3.1% have one here.

O=[N+]([O-])c1cc(C(F)(F)F)ccc1NCC1CCCO1 (configuration not stated)	none
CCCCNC(=O)C1(C)CCCCN1C(=O)c1cc(C#N)cs1 (configuration not stated)	none (no result: GPR7 antag, OX1R antag-1, OX1R antag-2, CHO parental Ca)
FC(F)(F)c1cccc(-c2nc3nc(Cl)c(Cl)nc3[nH]2)c1	GPR7 antag 25, OX1R antag-2 40, CHO parental Ca 38 (no result: GalR3 antagonist) | GPR7 antag cf 37 | MCHR1 antagonist 48
O=C1CCN(S(=O)(=O)c2ccccc2)CCN1CCOCc1ccc(C(F)(F)F)cc1	none (no result: GPR7 antag)
O=C(NCc1ccco1)c1sc2cc(Cl)ccc2c1Cl	GPR7 antag 36 | GPR7 antag cf inactive | MCHR1 antagonist 31
Cc1nnsc1C(=O)NC1CCCc2c1cnn2-c1cc(F)cc(F)c1 (configuration not stated)	none
CN(C)C/C=C/C(O)(c1ccccc1)c1ccccc1	none
O=C(NC(NC(=S)Nc1ccccc1Cl)C(Cl)(Cl)Cl)c1cccc(Cl)c1 (configuration not stated)	GPR7 antag 27.1 | GPR7 antag cf 49.1 | MCHR1 antagonist 61.4
COCc1ccc(CN2CCC(C(=O)Nc3cccc(-c4cscn4)c3)CC2)o1	none
N/C(=N\OC(=O)c1ccc(Cl)c(Cl)c1)c1ccccn1	none
O=C(CSc1ccc2c(c1)OCCO2)NCC1CCCO1 (configuration not stated)	GPR7 antag 27.0 | GPR7 antag cf inactive | MCHR1 antagonist inactive
COc1ccc(CN(C)C(=O)c2cnc(C)cn2)c(OC)c1OC	none
CC(=O)Oc1ccc2c(c1)Oc1cc(OC(C)=O)ccc1C21OC(=O)c2ccccc21	GPR7 antag 105.0, OX1R antag-1 106.1, OX1R antag-2 59.9, CHO parental Ca 101.4 (no result: GalR3 antagonist) | GPR7 antag cf 102.7 | MCHR1 antagonist 109.3
COC(=O)[C@]12CCCCC=C1N(Cc1ccc(Cl)cc1Cl)C(=O)[C@H](CC(=O)NCC1CCCCC1)C2	none (no result: GPR7 antag, OX1R antag-1, OX1R antag-2, CHO parental Ca)
CCC(OC(=O)CN1C(=O)C(=O)c2ccccc21)C(=O)Nc1ccc(S(N)(=O)=O)cc1 (configuration not stated)	OX1R antag-2 50
COc1ccc(N=C2S/C(=C\c3ccc(Cl)c([N+](=O)[O-])c3)C(=O)N2CCN(C)C)cc1	GPR7 antag 48.5 | GPR7 antag cf 64.8 | MCHR1 antagonist 59.4
Cc1ccc(CN2CCC(CNC(=O)C3CCCN(c4ncnc5c4nc4n5CCCCC4)C3)CC2)cc1 (configuration not stated)	none
CCCCCCCCC[n+]1cccc2c3ccccc3ccc21	GPR7 antag 75.1, OX1R antag-1 93.7, CHO parental Ca 85.8 (no result: GalR3 antagonist) | GPR7 antag cf 80.2 | MCHR1 antagonist 80.4
Nc1n[nH]c(N)c1N=Nc1cccc(C(F)(F)F)c1	GPR7 antag 41.0 | GPR7 antag cf 38.4 | MCHR1 antagonist 35.9
Nc1nc(Cl)cc(N2CCC(c3cc(-c4ccc(Cl)cc4)n[nH]3)CC2)n1	GPR7 antag 37.8, OX1R antag-1 53.6, CHO parental Ca 34.0 | GPR7 antag cf 26.0 | MCHR1 antagonist 72.2
COc1ccc(-c2sc3cc4c(cc3c2C#CCO)OCO4)cc1	none (no result: GPR7 antag)
S=C(NCC1CCCO1)N1CCN(c2nc(-c3ccc(Cl)cc3)cs2)CC1 (configuration not stated)	GPR7 antag 21.5 | GPR7 antag cf 58.4 | MCHR1 antagonist 72.3
COc1ccc(NC(=O)c2cc(-c3cc(Cl)ccc3OC)n[nH]2)c(OC)c1	none (no result: GPR7 antag, OX1R antag-1, OX1R antag-2, CHO parental Ca)
CSc1cccc(NC(=O)Cc2ccccc2[N+](=O)[O-])c1	GPR7 antag 26.8 | GPR7 antag cf inactive | MCHR1 antagonist inactive
COc1cccc(C(=O)Nc2ccc3nc(N4CCN(c5ncccn5)CC4)cc(C)c3c2)c1OC	OX1R antag-2 58.6 (no result: GalR3 antagonist)
CCS(=O)(=O)N1CCN(c2ccc([N+](=O)[O-])c(NCc3cccnc3)c2)CC1	none
Cc1nnc(N/N=C/c2c[nH]c3ccccc23)[nH]c1=O	GPR7 antag 29.0 | GPR7 antag cf inactive | MCHR1 antagonist inactive
O=C(CCC(=O)OCCOc1ccccc1)OCCOc1ccccc1	none (no result: GPR7 antag, OX1R antag-1, OX1R antag-2, CHO parental Ca)
O=C(c1ccccc1)c1ccc(Sc2ccc([N+](=O)[O-])cc2)cc1	GPR7 antag 22 | GPR7 antag cf inactive | MCHR1 antagonist 53
CC(=O)Oc1[nH]c(=O)c2cccc3c2c1CCC3	none (no result: GPR7 antag, OX1R antag-1, OX1R antag-2, CHO parental Ca)
C=CCc1cc(Cl)ccc1OCCOCCN(C)C	GPR7 antag 39.9 | GPR7 antag cf inactive | MCHR1 antagonist inactive
COc1ccc(OC)c(NS(=O)(=O)c2c(C(=O)N3CCCCCC3)c(C)n(C)c2C)c1	GPR7 antag 45 | GPR7 antag cf 28 | MCHR1 antagonist inactive
CCOC(=O)N1CCC(n2c(SCC(=O)NCCc3ccc(S(N)(=O)=O)cc3)nc3ccccc3c2=O)CC1	GPR7 antag 43 | GPR7 antag cf inactive | MCHR1 antagonist inactive
Cc1ccccc1CC1(CO)CCCN(C(=O)c2cc(Cl)ccc2F)C1 (configuration not stated)	none (no result: GPR7 antag) | MCHR1 antagonist inactive
Cc1cc(C)cc(N(CC(=O)NCCSc2ccccn2)S(=O)(=O)c2ccccc2)c1	none
C=CCN=C1NC(c2ccccc2C(F)(F)F)C(C(=O)OC)=C(C)N1Cc1ccccc1C(F)(F)F (configuration not stated)	none (no result: GPR7 antag, OX1R antag-1, OX1R antag-2, CHO parental Ca)
Cc1ccc(C2CC(C(F)F)n3ncc(C(=O)Nc4c(C)nn(Cc5c(F)cccc5Cl)c4C)c3N2)cc1 (configuration not stated)	GPR7 antag 24.3 | GPR7 antag cf 55.6 | MCHR1 antagonist 26.6
CCN(C[C@H]1N[C@@](C)(C(=O)OC)[C@H]2C(=O)N(Cc3ccccc3)C(=O)[C@@H]12)C(=O)Nc1ccc(OC)cc1	none (no result: GPR7 antag)
CCCCCc1ccc(-c2cn(Cc3ccc(C(=O)c4ccccc4)cc3)nn2)cc1	none
CC(NC(=S)Nc1ccc(F)cc1)C(c1cccs1)N1CCOCC1 (configuration not stated)	GPR7 antag 22.9 (no result: GalR3 antagonist) | GPR7 antag cf inactive | MCHR1 antagonist inactive
O=C(Oc1ccc2ccc(=O)oc2c1)c1ccc([N+](=O)[O-])cc1	none
O=C(COc1ccc(Br)cc1CNC1CCCCC1)NCCc1ccccc1	GPR7 antag 21 | GPR7 antag cf 48 | MCHR1 antagonist 31
Cc1ccc2cc(F)ccc2n1	none (no result: GPR7 antag, OX1R antag-1, OX1R antag-2, CHO parental Ca)
CC(C)C[C@H]1CN=C(Nc2ccccc2)N1CCCC1CCCCC1	GPR7 antag 55 | GPR7 antag cf 53 | MCHR1 antagonist 39
CC(C)CCN1CCN(Cc2cccc3nonc23)CC1CCO (configuration not stated)	GPR7 antag 24.3 | GPR7 antag cf inactive | MCHR1 antagonist inactive
Cc1cc(N2CCN(CC(C)(C)O)C[C@H]2C)ccc1N1CCN(CC(C)(C)O)[C@@H](C)C1	none (no result: GPR7 antag, OX1R antag-1, OX1R antag-2, CHO parental Ca)
